# Assay results from different studies.
# Protocols differ between the studies behind these lines.
# SIRT6: NAD-dependent protein deacylase sirtuin-6 (SIRT6, Homo sapiens, UniProt Q8N6T7)
# TEK: Angiopoietin-1 receptor (TEK, Homo sapiens, UniProt Q02763)
# PTPRC: Receptor-type tyrosine-protein phosphatase C (PTPRC, Homo sapiens, UniProt P08575)
# FASN: Fatty acid synthase (FASN, Gallus gallus, UniProt P12276)
# MAPK10: Mitogen-activated protein kinase 10 (MAPK10, Homo sapiens, UniProt P53779)
# ALK: ALK tyrosine kinase receptor (ALK, Homo sapiens, UniProt Q9UM73)
# CCR5: C-C chemokine receptor type 5 (CCR5, Homo sapiens, UniProt P51681)
# CTSB: Cathepsin B (CTSB, Homo sapiens, UniProt P07858)
# PDE1A: Dual specificity calcium/calmodulin-dependent 3',5'-cyclic nucleotide phosphodiesterase 1A (PDE1A, Homo sapiens, UniProt P54750)
# SCN5A: Sodium channel protein type 5 subunit alpha (SCN5A, Homo sapiens, UniProt Q14524)
# CCR2: C-C chemokine receptor type 2 (CCR2, Homo sapiens, UniProt P41597)
Compound,target,observed,action,technique,setting,IC50
NC(=O)c1ccc(C(=O)NOCc2ccc(Sc3ccc(C(F)(F)F)cc3)c(C(F)(F)F)c2)cc1,SIRT6,enzyme activity,inhibitor,fluorescence,,1.79 µM
CC(C)(C)Nc1nc(N)c(C(=O)c2ccc(Cl)cc2)s1,"Cyclin-dependent kinase 2 (CDK2, Homo sapiens, UniProt P24941)",enzyme activity,inhibitor,mobility shift,,4.9 µM
Nc1nonc1-n1cc(C(=O)N/N=C/c2ccc([N+](=O)[O-])cc2O)nn1,SIRT6,enzyme activity,inhibitor,fluorescence,,121 µM
CNC(=O)c1cc2c(Oc3ccc(NC(=O)C4(C(=O)Nc5ccc(F)cc5)CC4)cc3)ccnc2cc1OC,TEK,enzyme activity,inhibitor,radiometric,,0.032 µM
O=C(O)c1cc(O)c2c(c1)[C@H]([C@H]1c3cc(C(=O)O)cc(O)c3C(=O)c3c(O[C@@H]4O[C@H](CO)[C@@H](O)[C@H](O)[C@H]4O)cccc31)c1cccc(O[C@@H]3O[C@H](CO)[C@@H](O)[C@H](O)[C@H]3O)c1C2=O,PTPRC,enzyme activity,inhibitor,fluorescence,,2 µM
C=C(C)[C@H](CC=C(C)C)Cc1c(O)cc(OC)c(C(=O)/C=C/c2ccc(O)cc2O)c1O,FASN,enzyme activity,inhibitor,radiometric,,9.6 µM
CSc1nc(C)c(-c2ccnc(N[C@H]3CC[C@H](NC(=O)C(C)(C)C)CC3)c2)[nH]1,MAPK10,enzyme activity,inhibitor,ELISA,,2.54 µM
Cc1cc(-c2cc(C#N)ccc2O[C@@H]2C[C@]2(CO)c2ccc(F)cc2F)n[nH]1 (racemic),ALK,enzyme activity,inhibitor,TR-FRET,,0.034 µM
CN(Cc1ccc(NC(=O)C2=Cc3cc(-c4ccc(OCCCF)cc4)ccc3CCC2)cc1)C1CCOCC1,CCR5,ligand displacement,,radioligand,cell membranes,2.7 µM
CC(=O)c1ccc2[nH]c3nc(C)ccc3c2c1,ALK,enzyme activity,inhibitor,ELISA,,> 10 µM
COc1cc(/C=N/n2c(C)nc3ccc(Br)cc3c2=O)ccc1OCc1ccc(Cl)cc1,CTSB,enzyme activity,inhibitor,,,45.8 µM
COc1cc(C[C@H]2C(=O)OC[C@@H]2Cc2ccc(OC)c(OC)c2)ccc1O,PDE1A,enzyme activity,inhibitor,,,> 20 µM
CN1C(=O)c2c(nn(Cc3ccc(-c4cccc(F)n4)cc3)c2Nc2ccccc2)N2C1=N[C@@H]1CCC[C@@H]12,PDE1A,enzyme activity,inhibitor,radiometric,,3.1e-05 µM
COc1cc(O)c(CC=C(C)C)c2c1C(=O)CC(c1ccc(O)cc1)O2 (centres unmarked),FASN,enzyme activity,inhibitor,radiometric,,> 100 µM
Nc1nonc1-n1cc(C(=O)N/N=C/c2ccccc2C(=O)O)nn1,SIRT6,enzyme activity,inhibitor,fluorescence,,59.5 µM
Cc1cc(-c2cccc(OC(F)(F)F)c2)[nH]n1,ALK,enzyme activity,inhibitor,TR-FRET,,95 µM
CCOC(F)(F)c1nnc2cnc(-c3cnc(OCC(F)(F)F)c(F)c3)cn12,SCN5A,ion current,inhibitor,patch clamp,,0.989 µM
N#Cc1ccc(COC[C@H]2O[C@@H](n3c(NCc4ccc(Cl)c(Cl)c4)nc4c(N)ncnc43)[C@H](O)[C@@H]2O)cc1,"Heat shock cognate 71 kDa protein (HSPA8, Homo sapiens, UniProt P11142)",ligand displacement,,FP,,0.39 µM
NC(=O)c1ccc(C(=O)NOCc2cc(Cl)cc(Cl)c2)cc1,SIRT6,enzyme activity,inhibitor,fluorescence,,2.97 µM
Cc1nc2ccc(Cl)cc2c(=O)n1NC1=NC(=O)CS1,CTSB,enzyme activity,inhibitor,,,74.5 µM
CCn1ncc2c1-c1cnc(N)c(c1)O[C@H](C)c1cc(F)ccc1-c1nn(C)nc1C2,TEK,enzyme activity,inhibitor,radiometric,,0.28 µM
Cc1cc(-c2cccc(C(F)(F)F)c2)n[nH]1,ALK,enzyme activity,inhibitor,TR-FRET,,60 µM
CN(Cc1ccc(NC(=O)C2=Cc3cc(-c4ccc(OCCCO)cc4)ccc3CCC2)cc1)C1CCOCC1,CCR2,calcium signal,antagonist,,,0.045 µM
CCc1ccc(/C=N/n2c(C)nc3ccc(C)cc3c2=O)s1,CTSB,enzyme activity,inhibitor,,,118 µM
c1ccc(Nc2ccc3c(n2)[nH]c2ccccc23)cc1,ALK,enzyme activity,inhibitor,ELISA,,> 10 µM
Cc1cc(-c2cc(C#N)ccc2O[C@@H]2C[C@]2(CN(C)C)c2ccc(F)cc2F)n[nH]1 (racemic),ALK,enzyme activity,inhibitor,TR-FRET,,0.11 µM
O=C(Oc1cc(O)cc2c1C[C@@H](OC(=O)c1cc(O)c(O)c(O)c1)[C@@H](c1cc(O)c(O)c(O)c1)O2)c1cc(O)c(O)c(O)c1,PTPRC,enzyme activity,inhibitor,fluorescence,,0.5 µM
C/C(=C\C(=O)OCCCCCCCCC(=O)O)C[C@@H]1OC[C@H](C[C@@H]2O[C@H]2[C@@H](C)[C@H](C)O)[C@@H](O)[C@H]1O,CCR5,calcium signal,antagonist,,,10.6 µM
NC(=O)c1ccc(C(=O)NOCc2ccc(C(=O)c3ccccc3)cc2)cc1,SIRT6,enzyme activity,inhibitor,fluorescence,,2.8 µM
CCCC#Cc1ccc2c(n1)[nH]c1ccccc12,ALK,enzyme activity,inhibitor,ELISA,,> 10 µM
NC(=O)c1ccc(C(=O)NOCc2ccccc2Cl)cc1,SIRT6,enzyme activity,inhibitor,fluorescence,,11.4 µM
O=C(Nc1ccn(Cc2ccc(O)cc2C(F)(F)F)n1)c1c(F)cccc1F,SCN5A,ion current,inhibitor,,,> 10 µM
Cc1cc(-c2ccccc2)n[nH]1,ALK,enzyme activity,inhibitor,TR-FRET,,> 300 µM
CCOc1ccc2c(-c3cc(C)nc(Nc4cc(OC)cc(C(F)(F)F)c4)n3)cnn2n1,"Dual specificity protein kinase CLK3 (CLK3, Homo sapiens, UniProt P49761)",enzyme activity,inhibitor,,,> 10 µM
CSc1nc(C)c(-c2ccnc(N[C@H]3CC[C@H](NC(=O)c4ccccc4)CC3)c2)[nH]1,MAPK10,enzyme activity,inhibitor,ELISA,,1.22 µM
Cc1cc(-c2cc(C#N)ccc2O[C@@H]2C[C@]2(CN)c2ccc(F)cc2F)n[nH]1 (racemic),ALK,phosphorylation in cells,inhibitor,ELISA,,0.16 µM
O=c1cc(-c2ccc3c(c2)OCO3)oc2c1ccc1occc12,"Cyclin-dependent kinase 2, with cyclin E1 (CDK2, Homo sapiens, UniProt P24941)",enzyme activity,inhibitor,ADP detection,,> 100 µM
CC(C)CCNC(=O)c1csc(-c2cccc(Cl)c2Cl)n1,"Pantothenate kinase 1 (Homo sapiens, UniProt Q8TE04)",enzyme activity,inhibitor,ATP luminescence,,0.93 µM
NC(=O)c1ccc(C(=O)NOCc2ccc(Sc3ccccc3Cl)c(C(F)(F)F)c2)cc1,SIRT6,enzyme activity,inhibitor,fluorescence,,3.82 µM
CN(Cc1ccc(NC(=O)C2=Cc3cc(-c4ccc(OCCCCCO)cc4)ccc3CCC2)cc1)C1CCOCC1,CCR2,calcium signal,antagonist,,,0.01 µM
NC(=O)c1ccc(C(=O)NOCc2ccc(Sc3ccc(Cl)cc3)c(C(F)(F)F)c2)cc1,SIRT6,enzyme activity,inhibitor,fluorescence,,1.51 µM
CC(C)C[C@H](NC(=O)[C@H]1O[C@@H]1C(=O)O)C(=O)NCCCCN=C(N)N,CTSB,enzyme activity,inhibitor,,,0.00315 µM
CN(Cc1ccc(NC(=O)C2=Cc3cc(-c4ccc(OCCCCCCCF)cc4)ccc3CCC2)cc1)C1CCOCC1,CCR2,calcium signal,antagonist,,,0.0011 µM
NC(=O)c1ccc(C(=O)NOCc2ccc(Sc3ccccc3)cc2)cc1,SIRT6,enzyme activity,inhibitor,fluorescence,,1.78 µM
O=C(O)CC(=O)C(=O)O,"LDHA (Oryctolagus cuniculus, UniProt P13491)",enzyme activity,inhibitor,,,3320 µM
Cc1cc(-c2cccc(F)c2)n[nH]1,ALK,enzyme activity,inhibitor,TR-FRET,,240 µM
NS(=O)(=O)c1ccc(C(=O)NOCc2ccccc2)cc1,SIRT6,enzyme activity,inhibitor,fluorescence,,116 µM
Cc1ccc(C(=O)Nc2ccc(Oc3cc4cnn(C)c4cc3-c3cn[nH]c3)c(F)c2)c(=O)n1-c1ccc(F)cc1,TEK,cell growth or viability,,ATP luminescence,,0.063 µM
Cc1cnc(-c2ccc(-c3ccc(NC(=O)Nc4c(F)cc(F)cc4F)cc3F)c3c2C(=O)NC3)[nH]1,TEK,enzyme activity,inhibitor,,,0.0065 µM
COc1ccc2c(Oc3ccc4c(C(=O)Nc5ccccc5N)cccc4c3)ccnc2c1,"Tyrosine-protein kinase Fyn (FYN, Homo sapiens, UniProt P06241)",enzyme activity,inhibitor,,,> 0.5 µM
